Experimental data: ChEMBL document CHEMBL5154945, “Discovery and Optimization of Pyrrolopyrimidine Derivatives as Selective Disruptors of the Perinucleolar Compartment, a Marker of Tumor Progression toward Metastasis” (J Med Chem, 2022)
Activity calls are given as the source filed them. No cut-off for these calls is given here.

Assays:
[1] = test system: PC-3M; test: Anticancer activity in human PC-3M cells expressing PTB/GFP fusion protein assessed as perinucleolar compartment disassembly and measured after 24 hrs by Hoechst 33342 staining based microscopic method; type: functional, cell-based; conditions: read-out: IC50
Summary of the method: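 Imaged by high-content microscopy. Nuclei with PNC spots ≥3 and >0 scored positive. PNC prevalence % = PNC-positive nuclei/total nuclei ×100, normalized to DMSO (0% activity) and 0% PNC (−100%). IC50 from concentration-response.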

[2] = Permeability of the compound at pH 7.4 incubated for 30 mins by UV plate reader based PAMPA assay; conditions: pampa, pH 7.4, 0.5 h
[3] = Microsomal stability in CD1 mouse liver microsomes assessed as half life measured upto 60 mins in presence of NADPH by LC-MS analysis; conditions: mouse, microsomes, 1 h
[4] = test system: PC-3M; test: Antiproliferative activity against human PC-3M cells expressing PTB/GFP fusion protein assessed as cell growth inhibition and measured every four hrs for 130 hrs by IncuCyte zoom live cell analysis; type: functional, cell-based
Summary of the method: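 PC3M-PTB1-GFP cells in DMEM/10% FBS, seeded at 1.25×10^4 cells/ml and left overnight at 37 °C, 5% CO2. Compound added to give 11 final concentrations, 10 nM to 20 μM. Brightfield images taken every 4 h for about 130 h; percent confluence measured.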

IC50 [1]: > 20 µM | permeability [2]: 1729 10^-6 cm/s | t1/2 [3]: 5.2 min
SMILES: N=c1c2c(-c3ccccc3)cn(Cc3ccccc3)c2ncn1C1CCOCC1
Activity [4]: Active
